Data from ChEMBL document CHEMBL3232859, “Absolute configuration of (13R)- and (13S)-labdane diterpenes coexisting in Ageratina jocotepecana” (2014).
In brackets after ≈: the same amount, converted by molar mass. Activity calls are given as the source filed them. The rule behind the calls is not given here.

Key:
Bacillus subtilis = test: Antibacterial activity against Bacillus subtilis assessed as growth inhibition after 18 hrs by agar diffusion method; assay type: functional
Outline: (§1)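 MIC by agar diffusion: ethanolic solutions, starting at a maximum of 0.01 mg/μL with successive 2-fold dilutions; 6 μL aliquots deposited on solidified agar; inhibition zone diameter read after 18 h incubation at 37 °C. Cefotaxime positive control, EtOH negative control.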

Staphylococcus aureus = test: Antibacterial activity against Staphylococcus aureus assessed as growth inhibition after 18 hrs by agar diffusion method; assay type: functional; outline: as §1
Escherichia coli = test: Antibacterial activity against Escherichia coli assessed as growth inhibition at 0.01 mg/uL after 18 hrs by agar diffusion method; assay type: functional, organism-based
Outline: (§2)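 Single-concentration agar diffusion screen: 6 μL aliquots of ethanolic solutions of pure compounds (0.01 mg/μL) deposited on solidified agar; inhibition zone diameter measured after 18 h incubation at 37 °C.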

Klebsiella pneumoniae = test: Antibacterial activity against Klebsiella pneumoniae assessed as growth inhibition at 0.01 mg/uL after 18 hrs by agar diffusion method; assay type: functional, organism-based; outline: as §2

Row | MIC (Bacillus subtilis) [mg/L] | MIC (Staphylococcus aureus) [mg/L] | Structure (SMILES) | growth inhibition (GI) (Escherichia coli) | growth inhibition (GI) (Klebsiella pneumoniae)
1 | 12500 (≈ 27.4 mM) | 130 (≈ 0.285 mM) | CO/N=C(\C(=O)N[C@@H]1C(=O)N2C(C(=O)O)=C(COC(C)=O)CS[C@H]12)c1csc(N)n1 [CEFOTAXIME] |  | 
2 | 1560 (≈ 4.81 mM) | 2340 (≈ 7.21 mM) | C[C@H](CC[C@@H]1[C@@]2(C)CCCC(C)(C)[C@@H]2CC[C@@]1(C)O)CC(=O)O | inactive | inactive
3 | 1000 (≈ 3.28 mM) | 10000 (≈ 32.8 mM) | CC1=CC[C@H]2C(C)(C)CCC[C@]2(C)[C@H]1CC/C(C)=C\C(=O)O | inactive | inactive
4 | 150 (≈ 0.489 mM) | 780 (≈ 2.54 mM) | CC1=CC[C@H]2C(C)(C)CCC[C@]2(C)[C@H]1CC[C@H](C)CC(=O)O | inactive | inactive
